Most compounds without a hit are left out; they make up all but 2.1% or so of the library.
ERp5 block: inhibitors of ERp5-driven insulin aggregation, primary screen, biochemical, turbidity, absorbance 650 nm, single point; Protein disulfide-isomerase A6 (Homo sapiens), Q15084; 90 min; inhibition, % at 9.99 µM; 350,000 compounds, 0.05% hits;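 active = mean replicate inhibition above about 25%, with every replicate also reaching it, limit read from the data, passing the limit was not always enough; inconclusive = only one of those two criteria met; inactive = neither criterion met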
ARNT TACC3 PPI: disruptors of ARNT/TACC3 protein interaction, primary screen, biochemical, AlphaScreen, single concentration. 390,000 compounds, 0.66% hits. inhibition, % at 9.99 µM. AlphaScreen His-ARNT PAS-B/GST-TACC3 binding, luminescence; TACC3 fragment carries E629A point mutation. Transforming acidic coiled-coil-containing protein 3 (Homo sapiens), Q9Y6A5;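 active = mean inhibition of replicates at least 50% and at least half of replicates each reaching 50%; inconclusive = half or more replicates reach 50% but mean below 50%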
FGF22 binding: binders of human FGF22 protein, primary screen, FGF22 synaptogenesis inhibitor project, biophysical, thermal shift, single point | recombinant FGF22 thermal shift, SYPRO orange fluorescence; percent of sucrose octasulfate shift, DMSO zero | activity (Tm shift, normalised), % at 9.99 µM | 340,000 compounds, 1.5% hits | Fibroblast growth factor 22 (Homo sapiens), Q9HCT0;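 active = mean Tm shift, scaled 0 neutral to 100 positive control, at about 1.3% or above, every replicate too, limit read from the data; inconclusive = no clear call, values can overlap the other calls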
FN deposit inh: inhibitors of fibronectin matrix deposition, primary screen, AH1F cells, Alexa488-fibronectin fluorescence, plate reader. AH1F fibroblasts, overnight. inhibition, % at 12.6 µM. AID 743247, 2014. 350,000 compounds, 0.086% hits;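 active = mean inhibition across replicates of 30% or more, regardless of how many single replicates reach that level; inconclusive = mean under 30% yet at least half of replicates reach 30%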
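Assay system: AH1F fibroblasts assembling fluorescent fibronectin matrix; Amount: 10000 AH1F cells per well; Buffer or medium: DMEM, 2% serum; Probe or stimulus: Alexa488-fibronectin, 24 nM final in well; Doses: single compound dose, delivered by pin transfer; Incubation: 1 h adhesion, overnight exposure; Measured by: fluorescence 485/525 nm; Read-out: fibronectin deposition inhibition.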
PDI turbidity: inhibitors of human PDI, primary screen, biochemical, turbidity, single point, plate reader; Protein disulfide-isomerase (Homo sapiens), P07237; PDI insulin aggregation turbidity, A650, 90 min; inhibition, % at 10 µM; 350,000 compounds, 0.052% hits; AID 588391, 2011;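 active = mean inhibition across replicates of 30% or more, whatever share of single replicates reach that level; inconclusive = mean inhibition below 30% while every single replicate reaches 30%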
MLL AF4-AF9 inh: inhibitors of AF4 peptide binding to AF9, primary screen, biochemical, AlphaScreen, biotin-AF4 peptide, FLAG-AF9, single point | 350,000 compounds, 0.47% hits | AID 651704, 2012 | Protein AF-9 (Homo sapiens), P42568 | inhibition, % at 10 µM;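 active = every replicate reaching a set inhibition limit, whatever the replicate mean, cut at about 25% in these data; inconclusive = mean inhibition reaches that limit but some replicates miss it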
Target sequence (P42568 whole entry, looked up): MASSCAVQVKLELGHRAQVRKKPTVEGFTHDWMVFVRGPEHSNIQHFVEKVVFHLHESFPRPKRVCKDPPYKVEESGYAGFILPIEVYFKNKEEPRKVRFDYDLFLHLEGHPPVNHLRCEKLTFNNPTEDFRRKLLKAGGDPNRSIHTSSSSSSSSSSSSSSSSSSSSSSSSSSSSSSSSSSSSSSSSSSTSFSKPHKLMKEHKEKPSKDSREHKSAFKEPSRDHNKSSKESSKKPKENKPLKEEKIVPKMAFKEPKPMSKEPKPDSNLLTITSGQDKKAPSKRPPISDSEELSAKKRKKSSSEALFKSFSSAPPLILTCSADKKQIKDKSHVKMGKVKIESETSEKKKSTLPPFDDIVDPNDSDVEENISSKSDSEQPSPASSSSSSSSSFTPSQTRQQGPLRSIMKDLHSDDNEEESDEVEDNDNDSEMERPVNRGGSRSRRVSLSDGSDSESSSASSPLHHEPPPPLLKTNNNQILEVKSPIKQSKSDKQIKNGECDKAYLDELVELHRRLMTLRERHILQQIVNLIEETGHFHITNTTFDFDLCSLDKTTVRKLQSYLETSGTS
Numbers stand for hits; n = inactive; u = inconclusive; x = not tested or not shown; ! = a repeat was not active.

SMILES	ERp5 block	ARNT TACC3 PPI	FGF22 binding	FN deposit inh	PDI turbidity	MLL AF4-AF9 inh
COC(=O)C1=C(C(=O)OC)SC2(S1)C(C(=O)OC)=C(C(=O)OC)Sc1c2ssc1=O	n	68	n	x	n	n
O=c1[nH]c(=O)n(Cc2ccco2)c(O)c1C=NC1CCN(Cc2ccccc2)CC1	n	x	n	n	n	48
O=C(COC(=O)c1cc(Br)cc(Br)c1O)NC12CC3CC(CC(C3)C1)C2	n	x	1.7	n	n	n
Cc1ccc(-n2c(O)c(/C=N/Nc3ccccc3)c(=O)[nH]c2=O)cc1C	n	x	n	n	x	n
COC(=O)[C@H]1[C@H](CO)[C@H]2Cn3c(ccc(-c4ccccc4)c3=O)[C@@H]1N2C(=O)c1ccccc1F	n	n	n	x	x	x
CC1Oc2cc3c(-c4c(O)cc(O)c5c(O)c6c(cc45)OC(C)C(C)C6=O)c(O)cc(O)c3c(O)c2C(=O)C1C (stereo not drawn)	x	80	x	x	x	x
O=C1NC(=O)C(=Cc2ccc(-c3ccc(F)cc3O)o2)C(=O)N1	n	n	43	n	n	n
Cc1cccc(-n2c(O)c(/C=N/NC(=O)c3ccncc3)c(=O)[nH]c2=O)c1	n	x	n	n	n	n
COC(=O)[C@@H]1[C@@H](CO)[C@@H]2Cn3c(ccc(-c4ccccc4)c3=O)[C@H]1N2CC1CCOCC1	n	n	n	x	x	n
O=C1C(=O)c2cccc3cccc1c23	n	n	n	n	n	n
O=C(Cc1ccccc1)N1CCCCN2[C@@H](CO)[C@H](c3ccc(C#CC4(O)CCCC4)cc3)[C@@H]2C1	n	n	n	x	x	n
Cc1cc(C=O)c(C)n1C(C)C	u	n	43	x	n	n
O=C1CNC[C@@H]2[C@@H](c3ccc(Br)cc3)[C@@H](CO)N12	n	x	n	n	x	n
N#Cc1cccc(-c2ccc([C@H]3[C@H]4CN(C(=O)Cc5ccncc5)CCCCN4[C@H]3CO)cc2)c1	n	n	n	x	x	n
CC(=O)N1C2CN(C)CC1C2c1ccc(Br)cc1 (stereo not drawn)	x	x	x	n	x	x
CCC(C)/C=C(C)/C=C/C1=CC2=C(Cl)C(=O)C(C)(OC(C)=O)C(=O)C2=CO1 (stereo not drawn)	x	49	x	x	x	x
C=C1C(C)C2C(Cc3ccccc3)NC(=O)C23C(OC(C)=O)C=CC(C)(O)CC(C)CC=CC3C1O (stereo not drawn)	n	n	n	45	n	n
COC(=O)[C@H]1[C@H](CO)[C@H]2Cn3c(ccc(-c4ccccc4)c3=O)[C@@H]1N2CC1CC1	n	n	n	x	x	n
COC(=O)[C@H]1[C@H](CO)[C@H]2Cn3c(ccc(-c4ccc(F)cc4)c3=O)[C@@H]1N2Cc1ccccc1	n	n	n	x	x	n
COC(=O)[C@@H]1[C@@H](CO)[C@@H]2Cn3c(ccc(-c4ccc(F)cc4)c3=O)[C@H]1N2Cc1ccccc1	n	n	n	x	x	n
O=C(N/N=C\C1C(=O)NC(=S)N(c2ccccc2)C1=O)c1ccc(O)cc1 (stereo not drawn)	n	72	n	n	n	n
C=C1[C@@H](C)[C@H]2[C@H](Cc3ccccc3)NC(=O)[C@]23OC(=O)/C=C/[C@H](O)CCC[C@@H](C)C/C=C/[C@H]3[C@@H]1O	n	n	n	35!	n	n
O=C(Cc1cccnc1)N1CCCCN2[C@@H](CO)[C@@H](c3ccc(C#CC4CC4)cc3)[C@@H]2C1	n	x	n	x	x	n
NS(=O)(=O)OC(CCc1ccccc1)C(Cl)(Cl)Cl (stereo not drawn)	n	n	45	n	n	u
c1ccc2c(c1)Sc1ccccc1N2CC1CN2CCC1CC2 (stereo not drawn)	n	n	n	n	n	27
SMILES	ERp5 block	ARNT TACC3 PPI	FGF22 binding	FN deposit inh	PDI turbidity	MLL AF4-AF9 inh
CC[C@H](C)/C=C(C)/C=C/C1=CC2=C(Cl)C(=O)[C@@](C)(OC(C)=O)C(=O)C2=CO1	x	n	x	x	x	x
O=C1C(=O)c2ccccc2-c2ccccc21	n	n	n	56	167	n
O=C1NC(=O)N(c2ccccc2)C(=O)/C1=C/C=C/c1ccco1	n	n	n	n	n	n
Cc1cccc(-n2c(O)c(/C=N/Nc3nc4c(c(=O)n(C)c(=O)n4C)n3C)c(=O)[nH]c2=S)c1	x	72	x	n	n	x
CC=Cc1ccc2n(c1=O)C[C@H]1[C@H](CO)[C@@H](C(=O)O)[C@@H]2N1S(=O)(=O)c1ccccc1F (mixture of isomers)	n	n	n	x	x	n
C=CCN1[C@@H]2CN(C(C)=O)C[C@H]1C2c1ccccc1 (stereo partly drawn)	x	x	x	n	x	x
c1cc(-c2ccc(C3[C@H]4CNC[C@@H]3N4CC3CC3)cc2)ccn1 (stereo partly drawn)	n	x	x	n	x	38
CN(C)c1ccc(/C=C/C=C2/C(=O)NC(=O)N(c3ccccc3)C2=O)cc1	n	n	44	n	n	n
O=C(N/N=C/c1c(O)n(Cc2ccc(F)cc2)c(=O)[nH]c1=O)c1ccccc1	n	50	n	n	n	x
O=C(Cc1ccncc1)N1CCCCN2[C@H](C1)[C@H](c1ccc(C#CC3(O)CCCC3)cc1)[C@@H]2CO	n	n	n	x	x	n
COCCOC(=O)c1c(N)n(Cc2ccco2)c2nc3ccccc3nc12	x	62	x	x	n	x
COC(=O)[C@H]1[C@H](CO)[C@H]2Cn3c(ccc(C4=CCCC4)c3=O)[C@@H]1N2CC1CCCC1	n	x	x	x	x	n
O=C(Cc1ccccc1)NC(Oc1ccccc1Cl)C(Cl)(Cl)Cl (stereo not drawn)	x	n	x	x	n	x
COC(=O)[C@@H]1[C@@H](CO)[C@@H]2Cn3c(ccc(-c4cccc(OC)c4)c3=O)[C@H]1N2C(=O)c1cnccn1	n	n	n	x	x	n
Cc1ccc(-n2c(O)c(/C=N/N3CCCCC3c3cccnc3)c(=O)[nH]c2=S)cc1 (stereo not drawn)	n	x	43	n	n	n
CCCCC(=O)N/N=C/c1c(O)n(Cc2ccc(F)cc2)c(=O)[nH]c1=O	n	69	n	n	n	n
Cc1ccccc1-n1c(O)c(/C=N/Nc2nc3c(c(=O)n(C)c(=O)n3C)n2C)c(=O)[nH]c1=S	x	51	x	n	n	x
Cn1c(=O)c2c(nc(N/N=C/c3c(O)n(C4CCCCC4)c(=S)[nH]c3=O)n2C)n(C)c1=O	n	52	x	n	n	n
CCCCn1c(O)c(/C=N/N2CCCCC2c2cccnc2)c(=O)[nH]c1=S (stereo not drawn)	n	x	x	n	n	n
c1cncc(-c2ccc(C3[C@H]4CNC[C@@H]3N4CC3CC3)cc2)c1 (stereo partly drawn)	x	x	n	n	x	x

Screening results as filed in PubChem.
